Columns and labels:
L1210 [1] = test: Antitumor activity expressed as life span was determined against inoculated L1210 leukemia cells (1*10e5) in mice by 22.5 mg/kg dosage of compound (qd (x 3), for days 1, 4, 7,10,13,16); format: functional, Mus musculus
Summary of the method: (§1)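 Female mice (~18 g, housed six per cage) received L1210 cells intraperitoneally on day 0. Drug was made fresh and injected at 0.01 mL/g; the stated dose is per injection. Controls received the same volume of 0.154 M NaCl. Survival was followed, with deaths assigned to tumour by necropsy or to drug toxicity by set criteria. Life span is given as mean ± SD.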

L1210 [2] = test: Antitumor activity expressed as life span was determined against inoculated L1210 leukemia cells (1*10e5) in mice by 22.5 mg/kg dosage of compound (qd (x 3), for days 1,5,9); format: functional, Mus musculus; summary of the method: as §1
L1210 [3] = test: Antitumor activity expressed as life span was determined against inoculated L1210 leukemia cells (1*10e5) in mice by 45 mg/kg dosage of compound (qd (x 3), for days 1,5,9); format: functional, Mus musculus; summary of the method: as §1
L1210 [4] = test: Antitumor activity expressed as life span was determined against inoculated L1210 leukemia cells (1*10e6) in mice by 11.3 mg/kg dosage of compound (qd (x 3), for days 1, 4, 7,10,13,16); format: functional, Mus musculus; summary of the method: as §1
L1210 [5] = test: Antitumor activity expressed percentage increase in life span was determined against inoculated L1210 leukemia cells (1*10e5) in mice by 5.6 mg/kg dosage of compound (qd (x 3), for days 1, 4, 7,10,13,16); format: functional; conditions: Mus musculus
Summary of the method: (§2)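 L1210 cells were given intraperitoneally to female mice (~18 g). Freshly prepared drug was injected at 0.01 mL/g, dose per injection, and saline-injected controls were run. The end point was duration of survival. ILS was calculated as percent increase in mean life span over controls. Mice surviving 60 days or more counted as long-term survivors, scored as 60 days.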

M5076 [6] = test: Antitumor activity was evaluated by measuring mean life span in tumor (M5076) inoculated mice at 11.3 mg/kg (qd3hx8),days 1-34; format: functional, Mus musculus
Summary of the method: (§3)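 Female mice of about 18 g received subcutaneous M5076 implants matching those used for serial passage. Drug was freshly prepared and injected at 0.01 mL/g every 3 h (×8) on every 3rd day from day 1 to day 34, with the dose stated per injection. Controls received 0.154 M NaCl. Groups held 18 mice (11 in one group). Mean life span was reported as mean ± SD, and tumor volume was also assessed.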

L1210 [7] = test: Antitumor activity expressed as life span was determined against inoculated L1210 leukemia cells (1*10e6) in mice by 45 mg/kg dosage of compound (qd (x 3), for days 1, 4, 7); format: functional, Mus musculus; summary of the method: as §1
L1210 [8] = test: Antitumor activity expressed percentage increase in life span was determined against inoculated L1210 leukemia cells (1*10e5) in mice by 11.3 mg/kg dosage of compound (qd (x 3), for days 1, 4, 7,10,13,16); format: functional; conditions: Mus musculus; summary of the method: as §2
L1210 [9] = test: Antitumor activity expressed percentage increase in life span was determined against inoculated L1210 leukemia cells (1*10e5) in mice by 17.3 mg/kg dosage of compound (qd (x 3), for days 1,5,9); format: functional; conditions: Mus musculus; summary of the method: as §2
L1210 [10] = test: Antitumor activity expressed percentage increase in life span was determined against inoculated L1210 leukemia cells (1*10e5) in mice by 22.5 mg/kg dosage of compound (qd (x 3), for days 1, 4, 7); format: functional; conditions: Mus musculus; summary of the method: as §2
L1210 [11] = test: Antitumor activity expressed percentage increase in life span was determined against inoculated L1210 leukemia cells (1*10e5) in mice by 22.5 mg/kg dosage of compound (qd (x 3), for days 1, 4, 7,10,13,16); format: functional; conditions: Mus musculus; summary of the method: as §2
L1210 [12] = test: Antitumor activity expressed percentage increase in life span was determined against inoculated L1210 leukemia cells (1*10e5) in mice by 45 mg/kg dosage of compound (qd (x 3), for days 1, 4, 7); format: functional; conditions: Mus musculus; summary of the method: as §2
L1210 [13] = test: Antitumor activity expressed percentage increase in life span was determined against inoculated L1210 leukemia cells (1*10e6) in mice by 140 mg/kg dosage of compound (qd (x 3), for days 1, 4, 7); format: functional; conditions: Mus musculus; summary of the method: as §2
L1210 [14] = test: Antitumor activity expressed percentage increase in life span was determined against inoculated L1210 leukemia cells (1*10e6) in mice by 180 mg/kg dosage of compound (qd (x 3), for days 1, 4, 7); format: functional; conditions: Mus musculus; summary of the method: as §2
M5076 [15] = test: Antitumor activity was evaluated by measuring mean life span in tumor (M5076) inoculated mice at 22.5 mg/kg (qd3hx8),days 1-34; format: functional, Mus musculus; summary of the method: as §3
L1210 [16] = test: Antitumor activity expressed percentage increase in life span was determined against inoculated L1210 leukemia cells (1*10e6) in mice by 90 mg/kg dosage of compound (qd (x 3), for days 1, 4, 7); format: functional; conditions: Mus musculus
Summary of the method: (§4)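 Female mice of about 18 g (BDF1, DBA/2 or C57Bl/6 stocks used) were inoculated intraperitoneally with 1 × 10^6 L1210 cells. Freshly prepared drug was given once daily from about 24 h after inoculation at 0.01 mL/g, with the dose stated per injection. Controls received 0.154 M NaCl, and groups held 6 mice. %ILS was taken from mean survival, with mice alive at 60 days or more counted as 60 days.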

L1210 [17] = test: Antitumor activity expressed percentage increase in life span was determined against inoculated L1210 leukemia cells (1*10e6) in mice by 90 mg/kg dosage of compound (qd (x 3), for days 1- 7); format: functional; conditions: Mus musculus; summary of the method: as §4
L1210 [18] = test: Antitumor activity expressed as life span was determined against inoculated L1210 leukemia cells (1*10e6) in mice by 5.6 mg/kg dosage of compound (qd (x 3), for days 1, 4, 7,10,13,16); format: functional, Mus musculus; summary of the method: as §1
L1210 [19] = test: Antitumor activity expressed as life span was determined against inoculated L1210 leukemia cells (1*10e6) in mice by 50 mg/kg dosage of compound (qd (x 3), for days 1- 7); format: functional, Mus musculus; summary of the method: as §1
L1210 [20] = test: Antitumor activity expressed as life span was determined against inoculated L1210 leukemia cells (1*10e6) in mice by 70 mg/kg dosage of compound (qd (x 3), for days 1, 4, 7); format: functional, Mus musculus; summary of the method: as §1
L1210 [21] = test: Antitumor activity expressed as life span was determined against inoculated L1210 leukemia cells (1*10e6) in mice by 70 mg/kg dosage of compound (qd (x 3), for days 1- 7); format: functional, Mus musculus; summary of the method: as §1
B16 melanoma (mouse) [22] = test: Antitumor activity expressed percentage increase in life span was determined against inoculated B16 melanoma in mice by 22.5 mg/kg dosage of compound (qd3hx8), for days 1,4,7,10
B16 melanoma (mouse) [23] = test: Antitumor activity expressed percentage increase in life span was determined against inoculated B16 melanoma in mice by 11.3 mg/kg dosage of compound (qd3hx8), for days 1,4,7,10
B16 melanoma (mouse) [24] = test: Antitumor activity expressed percentage increase in life span was determined against inoculated B16 melanoma in mice by 22.5 mg/kg dosage of compound (qd3hx8), for days 1,4,7,10,13,16
L1210 [25] = test: Antitumor activity expressed as life span was determined against inoculated L1210 leukemia cells (1*10e5) in mice by 5.6 mg/kg dosage of compound (q 3 h (x 8), for days 1, 4, 7,10,13,16)

SMILES: Nc1nc(Br)nc2c1ncn2[C@H]1C[C@H](O)[C@@H](CO)O1
- Life span (L1210 [1]): 20.67 days
- Life span (L1210 [2]): 21.42 days
- Life span (L1210 [3]): 37.73 days
- Life span (L1210 [4]): 13.17 days
- ILS at 5.6 mg/kg (L1210 [5]): 45%
- Life span (M5076 [6]): 39.72 days
- Life span (L1210 [7]): 13.5 days
- ILS at 11.3 mg/kg (L1210 [8]): 128%
- ILS at 17.3 mg/kg (L1210 [9]): 81%
- ILS at 22.5 mg/kg (L1210 [10]): 224%
- ILS at 22.5 mg/kg (L1210 [11]): 153%
- ILS at 45 mg/kg (L1210 [12]): 417%
- ILS at 140 mg/kg (L1210 [13]): 26%
- ILS at 180 mg/kg (L1210 [14]): 0%
- Life span (M5076 [15]): 46.41 days
- ILS at 90 mg/kg (L1210 [16]): 11%
- ILS at 90 mg/kg (L1210 [17]): 0%
- Life span (L1210 [18]): 10.5 days
- Life span (L1210 [19]): 9 days
- Life span (L1210 [20]): 6.5 days
- Life span (L1210 [21]): 7 days
- ILS at 22.5 mg/kg (B16 melanoma (mouse) [22]): 50%
- ILS at 11.3 mg/kg (B16 melanoma (mouse) [23]): 66%
- ILS at 22.5 mg/kg (B16 melanoma (mouse) [24]): 10%
- Life span (L1210 [25]): 11.83 days

Reference: ChEMBL document CHEMBL1122809, “Improved synthesis and antitumor activity of 2-bromo-2'-deoxyadenosine” (1984)
